{"source": "ChEMBL document CHEMBL4371052", "about": "“Diarylcarbonates are a new class of deubiquitinating enzyme inhibitor” (Bioorg Med Chem Lett, 2019)", "key": {"[1]": {"molecular_target": "Ubiquitin carboxyl-terminal hydrolase 7 (Homo sapiens) (UniProt Q93009)", "sequence (Q93009 whole entry, looked up)": "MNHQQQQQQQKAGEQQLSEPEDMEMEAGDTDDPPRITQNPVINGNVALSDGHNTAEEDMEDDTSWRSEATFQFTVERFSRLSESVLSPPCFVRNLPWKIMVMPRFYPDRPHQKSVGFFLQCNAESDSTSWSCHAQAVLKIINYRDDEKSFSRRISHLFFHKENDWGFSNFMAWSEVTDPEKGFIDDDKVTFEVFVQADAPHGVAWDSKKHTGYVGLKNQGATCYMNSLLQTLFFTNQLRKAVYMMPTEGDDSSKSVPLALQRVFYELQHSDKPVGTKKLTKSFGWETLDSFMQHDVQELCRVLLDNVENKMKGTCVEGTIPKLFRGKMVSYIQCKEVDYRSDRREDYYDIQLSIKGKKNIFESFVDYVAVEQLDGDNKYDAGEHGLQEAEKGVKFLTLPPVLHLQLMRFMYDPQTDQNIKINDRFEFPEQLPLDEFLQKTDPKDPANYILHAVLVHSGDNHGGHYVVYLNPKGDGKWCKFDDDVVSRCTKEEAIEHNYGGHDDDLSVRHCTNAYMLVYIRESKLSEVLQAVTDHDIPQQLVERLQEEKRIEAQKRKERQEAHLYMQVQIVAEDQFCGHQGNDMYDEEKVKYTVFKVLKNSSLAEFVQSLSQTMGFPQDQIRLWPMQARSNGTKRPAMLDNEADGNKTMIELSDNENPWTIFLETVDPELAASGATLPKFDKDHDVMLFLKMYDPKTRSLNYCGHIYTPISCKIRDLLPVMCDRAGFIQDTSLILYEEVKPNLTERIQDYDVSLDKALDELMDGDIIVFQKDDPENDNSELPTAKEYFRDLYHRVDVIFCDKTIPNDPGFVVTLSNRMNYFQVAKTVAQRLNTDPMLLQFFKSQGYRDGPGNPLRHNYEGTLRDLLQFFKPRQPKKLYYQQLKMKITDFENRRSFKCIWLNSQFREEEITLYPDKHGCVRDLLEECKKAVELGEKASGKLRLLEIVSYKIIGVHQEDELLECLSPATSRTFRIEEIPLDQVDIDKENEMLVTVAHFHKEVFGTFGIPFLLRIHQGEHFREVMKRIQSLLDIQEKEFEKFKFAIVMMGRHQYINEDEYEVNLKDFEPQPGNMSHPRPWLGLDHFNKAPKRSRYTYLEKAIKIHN", "assay": "Inhibition of USP7 in HEK293T cell lysates assessed as ratio of HA-Ub-VS modified USP7 to total USP7 at 50 uM using HA-Ub vinyl-sulfone as substrate preincubated for 19 to 60 mins followed by substrate addition and measured after 19 to 25 mins by Western blot analysis (reference value: 0.5)", "assay_type": "subcellular", "conditions": "Lysate", "outline": "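HEK 293T lysate incubated with compound, then treated with HA-Ub-VS. Samples were run on SDS-PAGE and blotted with anti-USP7, and the probe-modified USP7 band was distinguished from unmodified USP7.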"}, "[2]": {"molecular_target": "Ubiquitin carboxyl-terminal hydrolase 9X (Homo sapiens) (UniProt Q93008)", "sequence (Q93008 whole entry, the tested form may be a part)": "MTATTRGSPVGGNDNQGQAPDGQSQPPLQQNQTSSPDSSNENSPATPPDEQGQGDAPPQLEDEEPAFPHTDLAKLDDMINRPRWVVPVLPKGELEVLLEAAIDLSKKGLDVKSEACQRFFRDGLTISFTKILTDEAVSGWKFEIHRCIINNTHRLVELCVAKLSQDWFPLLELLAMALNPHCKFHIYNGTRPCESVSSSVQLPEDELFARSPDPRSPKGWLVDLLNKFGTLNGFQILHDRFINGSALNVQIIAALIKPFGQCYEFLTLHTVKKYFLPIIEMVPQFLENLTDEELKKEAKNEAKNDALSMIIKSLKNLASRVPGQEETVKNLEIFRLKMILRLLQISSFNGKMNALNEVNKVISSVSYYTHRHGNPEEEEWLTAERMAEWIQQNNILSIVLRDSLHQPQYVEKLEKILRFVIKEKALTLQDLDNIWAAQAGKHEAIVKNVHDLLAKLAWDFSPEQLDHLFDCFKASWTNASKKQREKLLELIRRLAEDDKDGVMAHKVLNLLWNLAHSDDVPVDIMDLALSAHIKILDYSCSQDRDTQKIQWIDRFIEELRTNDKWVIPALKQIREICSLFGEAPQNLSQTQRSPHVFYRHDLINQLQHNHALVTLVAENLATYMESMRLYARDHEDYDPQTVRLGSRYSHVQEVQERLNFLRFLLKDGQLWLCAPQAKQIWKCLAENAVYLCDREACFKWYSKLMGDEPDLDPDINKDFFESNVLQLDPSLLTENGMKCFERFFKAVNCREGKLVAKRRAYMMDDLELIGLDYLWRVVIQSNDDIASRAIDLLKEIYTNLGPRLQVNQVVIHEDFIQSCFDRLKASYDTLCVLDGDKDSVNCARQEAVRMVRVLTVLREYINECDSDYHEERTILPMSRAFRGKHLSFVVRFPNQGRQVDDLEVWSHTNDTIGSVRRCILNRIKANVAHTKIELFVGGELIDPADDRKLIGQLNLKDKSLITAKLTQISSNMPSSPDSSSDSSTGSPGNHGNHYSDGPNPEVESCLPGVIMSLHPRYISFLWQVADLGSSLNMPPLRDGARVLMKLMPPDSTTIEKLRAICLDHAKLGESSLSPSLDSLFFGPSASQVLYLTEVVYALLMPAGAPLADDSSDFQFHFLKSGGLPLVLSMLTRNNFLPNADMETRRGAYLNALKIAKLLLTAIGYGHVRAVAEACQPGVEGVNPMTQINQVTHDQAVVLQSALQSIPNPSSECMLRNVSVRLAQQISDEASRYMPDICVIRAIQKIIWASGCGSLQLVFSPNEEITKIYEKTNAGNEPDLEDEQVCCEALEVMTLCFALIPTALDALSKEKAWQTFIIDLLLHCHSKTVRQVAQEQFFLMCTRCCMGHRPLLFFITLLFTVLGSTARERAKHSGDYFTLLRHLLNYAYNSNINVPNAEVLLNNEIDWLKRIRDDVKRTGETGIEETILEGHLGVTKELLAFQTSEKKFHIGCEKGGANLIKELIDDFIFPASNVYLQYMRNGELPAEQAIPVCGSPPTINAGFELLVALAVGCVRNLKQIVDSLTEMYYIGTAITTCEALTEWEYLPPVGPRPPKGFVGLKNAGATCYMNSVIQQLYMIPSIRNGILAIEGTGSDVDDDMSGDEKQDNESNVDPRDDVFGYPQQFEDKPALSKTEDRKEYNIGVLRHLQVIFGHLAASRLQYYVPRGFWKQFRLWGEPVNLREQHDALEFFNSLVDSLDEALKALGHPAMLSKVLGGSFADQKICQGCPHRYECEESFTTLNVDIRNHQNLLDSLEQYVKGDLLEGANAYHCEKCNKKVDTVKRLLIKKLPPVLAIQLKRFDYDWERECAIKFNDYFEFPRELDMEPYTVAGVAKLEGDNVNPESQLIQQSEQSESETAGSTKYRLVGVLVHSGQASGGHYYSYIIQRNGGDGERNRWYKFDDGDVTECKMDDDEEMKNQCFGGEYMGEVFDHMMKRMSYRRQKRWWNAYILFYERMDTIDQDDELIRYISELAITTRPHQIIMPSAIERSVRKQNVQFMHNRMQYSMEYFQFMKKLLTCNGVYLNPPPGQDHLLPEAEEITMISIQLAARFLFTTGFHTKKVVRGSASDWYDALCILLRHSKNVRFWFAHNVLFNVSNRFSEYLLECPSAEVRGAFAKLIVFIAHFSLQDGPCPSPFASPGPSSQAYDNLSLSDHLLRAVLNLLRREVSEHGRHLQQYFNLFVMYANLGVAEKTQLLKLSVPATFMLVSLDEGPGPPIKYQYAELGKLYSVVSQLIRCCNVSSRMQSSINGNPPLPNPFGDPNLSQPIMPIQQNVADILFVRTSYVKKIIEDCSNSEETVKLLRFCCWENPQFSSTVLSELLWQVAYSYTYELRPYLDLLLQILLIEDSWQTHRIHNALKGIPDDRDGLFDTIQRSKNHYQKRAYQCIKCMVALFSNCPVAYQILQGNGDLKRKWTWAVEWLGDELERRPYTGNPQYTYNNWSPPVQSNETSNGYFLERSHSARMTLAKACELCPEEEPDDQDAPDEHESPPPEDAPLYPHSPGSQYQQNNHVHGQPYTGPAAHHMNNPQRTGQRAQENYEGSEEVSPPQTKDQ", "assay": "Inhibition of USP9x in human K562 cells assessed as decrease in Bcr-Abl expression at 50 uM measured after 2 hrs by Western blot analysis", "assay_type": "cell-based", "outline": "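K562 cells treated with 50 μM compound for 2 h. Lysates were sonicated in SDS, and Bcr-Abl was immunoblotted with anti-Abl antibody.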"}, "[3]": {"tested_on": "K562", "assay": "Cell cycle arrest in human K562 cells assessed as increase in accumulation at sub G1-phase after 24 hrs by propidium iodide staining based flow cytometry", "assay_type": "functional", "outline": "(§1)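 K562 cells exposed to compound for 24 h, then analysed for cell cycle by FACS. Sub-G1 cells were counted as apoptotic, with the G1 fraction reported separately.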"}, "[4]": {"molecular_target": "Ubiquitin carboxyl-terminal hydrolase 9X (Homo sapiens) (UniProt Q93008)", "assay": "Inhibition of recombinant His6-tagged USP9x catalytic domain (unknown origin) assessed as association constant using Ub-AMC as substrate by fluorescence assay"}, "[5]": {"molecular_target": "Ubiquitin carboxyl-terminal hydrolase isozyme L1 (Homo sapiens) (UniProt P09936)", "sequence (P09936 whole entry, looked up)": "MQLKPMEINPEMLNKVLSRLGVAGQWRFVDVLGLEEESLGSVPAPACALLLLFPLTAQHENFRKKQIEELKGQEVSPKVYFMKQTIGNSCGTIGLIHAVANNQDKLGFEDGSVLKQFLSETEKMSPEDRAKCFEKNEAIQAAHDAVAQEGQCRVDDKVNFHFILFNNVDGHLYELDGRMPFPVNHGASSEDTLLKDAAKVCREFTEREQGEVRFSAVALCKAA", "assay": "Inhibition of UCHL1 in HEK293T cell lysates at 25 uM using HA-tagged vinyl-sulfone as substrate measured after 2 to 30 mins by Western blot analysis", "assay_type": "subcellular", "conditions": "Lysate", "outline": "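HEK 293T lysate (1.5 mg/ml) given compound (25 μM) or DMSO at the same time as HA-Ub-VS (1.5 μM). Aliquots withdrawn over time were run on SDS-PAGE and immunoblotted for HA.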"}, "[6]": {"molecular_target": "Ubiquitin carboxyl-terminal hydrolase 7 (Homo sapiens) (UniProt Q93009)", "assay": "Inhibition of USP7 in HEK293T cell lysates at 25 uM using HA-tagged vinyl-sulfone as substrate preincubated for 19 to 60 mins followed by substrate addition and measured after 19 to 25 mins by Western blot analysis", "assay_type": "subcellular", "conditions": "Lysate"}, "[7]": {"molecular_target": "T1, Ubiquitin carboxyl-terminal hydrolase 19 (Homo sapiens) (UniProt O94966)", "T1 sequence (whole entry)": "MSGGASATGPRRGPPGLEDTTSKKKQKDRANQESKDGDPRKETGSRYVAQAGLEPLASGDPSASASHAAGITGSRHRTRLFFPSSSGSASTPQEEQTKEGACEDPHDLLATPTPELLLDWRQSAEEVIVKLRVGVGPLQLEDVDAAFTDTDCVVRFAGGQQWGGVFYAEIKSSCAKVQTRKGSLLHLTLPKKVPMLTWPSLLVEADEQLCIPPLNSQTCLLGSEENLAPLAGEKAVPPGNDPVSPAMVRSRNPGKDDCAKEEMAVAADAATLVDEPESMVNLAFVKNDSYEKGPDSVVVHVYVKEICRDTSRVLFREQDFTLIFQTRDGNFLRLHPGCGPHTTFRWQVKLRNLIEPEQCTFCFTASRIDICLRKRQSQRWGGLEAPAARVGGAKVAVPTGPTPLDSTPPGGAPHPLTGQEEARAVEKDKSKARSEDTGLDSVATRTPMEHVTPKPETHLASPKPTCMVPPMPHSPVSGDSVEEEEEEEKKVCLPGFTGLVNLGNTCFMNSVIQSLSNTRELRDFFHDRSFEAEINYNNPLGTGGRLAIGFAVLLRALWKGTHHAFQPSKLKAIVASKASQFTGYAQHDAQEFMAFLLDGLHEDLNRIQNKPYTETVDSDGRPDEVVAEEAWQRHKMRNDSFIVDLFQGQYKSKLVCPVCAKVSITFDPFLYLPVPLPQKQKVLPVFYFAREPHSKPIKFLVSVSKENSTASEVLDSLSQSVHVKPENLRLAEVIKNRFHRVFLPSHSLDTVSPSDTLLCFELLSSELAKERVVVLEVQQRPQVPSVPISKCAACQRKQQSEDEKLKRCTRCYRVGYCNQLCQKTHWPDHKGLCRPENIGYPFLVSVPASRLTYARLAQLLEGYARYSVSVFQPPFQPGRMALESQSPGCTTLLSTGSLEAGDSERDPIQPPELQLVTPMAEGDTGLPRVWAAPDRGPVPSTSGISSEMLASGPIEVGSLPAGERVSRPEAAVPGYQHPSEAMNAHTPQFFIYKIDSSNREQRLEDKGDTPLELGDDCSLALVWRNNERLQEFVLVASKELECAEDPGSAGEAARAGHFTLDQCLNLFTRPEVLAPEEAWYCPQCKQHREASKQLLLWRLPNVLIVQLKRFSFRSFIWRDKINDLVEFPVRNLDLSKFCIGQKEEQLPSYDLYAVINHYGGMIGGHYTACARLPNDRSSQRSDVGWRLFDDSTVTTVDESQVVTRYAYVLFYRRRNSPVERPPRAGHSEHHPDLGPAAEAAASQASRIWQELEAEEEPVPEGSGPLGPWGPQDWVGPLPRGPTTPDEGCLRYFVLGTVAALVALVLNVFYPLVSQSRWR", "assay": "Inhibition of USP19 in HEK293T cell lysates at 25 uM using HA-tagged vinyl-sulfone as substrate preincubated for 19 to 60 mins followed by substrate addition and measured after 19 to 25 mins by Western blot analysis", "assay_type": "subcellular", "conditions": "Lysate"}, "[8]": {"molecular_target": "Ubiquitin carboxyl-terminal hydrolase 7 (Homo sapiens) (UniProt Q93009)", "assay": "Inhibition of USP7 in HEK293T cell lysates assessed as enzyme recovery at 250 uM using HA-tagged vinyl-sulfone as substrate […] followed by 10-fold dilution and subsequent substrate addition measured up to 2 hrs by Western blot analysis", "assay_type": "subcellular", "conditions": "Lysate"}, "[9]": {"molecular_target": "T2, Ubiquitin carboxyl-terminal hydrolase isozyme L3 (Homo sapiens) (UniProt P15374)", "T2 sequence (whole entry)": "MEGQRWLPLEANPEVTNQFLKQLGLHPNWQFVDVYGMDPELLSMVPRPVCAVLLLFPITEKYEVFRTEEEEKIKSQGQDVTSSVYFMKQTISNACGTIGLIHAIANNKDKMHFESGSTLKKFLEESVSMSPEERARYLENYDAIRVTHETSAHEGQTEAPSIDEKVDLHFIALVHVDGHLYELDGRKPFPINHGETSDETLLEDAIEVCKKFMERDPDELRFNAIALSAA", "assay": "Inhibition of UCHL3 in HEK293T cell lysates at 25 uM using HA-tagged vinyl-sulfone as substrate preincubated for 19 to 60 mins followed by substrate addition and measured after 19 to 25 mins by Western blot analysis", "assay_type": "subcellular", "conditions": "Lysate"}, "[10]": {"molecular_target": "chymotrypsin (Homo sapiens, UniProt P17538+P40313+Q6GPI1+Q99895)", "assay": "(§2) Substrate activity at chymotrypsin (unknown origin) by Michaelis-Menten plot analysis", "assay_type": "ADME, protein assay", "conditions": "chymotrypsin (isolated enzyme, unknown origin)", "outline": "(§3)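 Diarylcarbonate hydrolysis by chymotrypsin or trypsin measured across substrate concentrations; velocity versus substrate concentration fit for Km and kcat.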"}, "[11]": {"molecular_target": "Chymotrypsin (Homo sapiens, UniProt Q99895+P17538+P40313+Q6GPI1)", "assay": "as §2", "assay_type": "ADME, protein assay", "outline": "as §3"}, "[12]": {"tested_on": "K562", "assay": "Cell cycle arrest in human K562 cells assessed as increase in accumulation at G1-phase after 24 hrs by propidium iodide staining based flow cytometry", "assay_type": "functional", "outline": "as §1"}}, "note": "The source made the active and inactive calls. The rule behind the calls is not given here.", "data": [{"smiles": "NCc1ccc(OC(=O)Oc2ccc3ccccc3c2)cc1", "values": [{"measurement": "Ratio", "setting": "[1]", "result": 0.4}, {"measurement": "inhibition", "setting": "[2]", "result": "Active"}, {"measurement": "Activity", "setting": "[3]", "result": "Dose-dependent effect"}, {"measurement": "K", "setting": "[4]", "result": 49, "unit": "M⁻¹ s⁻¹"}, {"measurement": "inhibition", "setting": "[5]", "result": "inactive"}, {"measurement": "inhibition", "setting": "[6]", "result": "Active"}, {"measurement": "inhibition", "setting": "[7]", "result": "Active"}, {"measurement": "inhibition", "setting": "[8]", "result": "inactive"}, {"measurement": "inhibition", "setting": "[9]", "result": "inactive"}, {"measurement": "Km", "setting": "[10]", "result": 1, "unit": "µM"}, {"measurement": "Kcat", "setting": "[11]", "result": 0.03, "unit": "s⁻¹"}, {"measurement": "Activity", "setting": "[12]", "result": "Dose-dependent effect"}]}]}
